The source made the active and inactive calls. The calls are words filed in the database; no cut-off is given here.
Assays:
[1] = biological target: B-cell lymphoma 6 protein (Homo sapiens, UniProt P41182, C67R/C84N/C8Q); assay: Inhibition of recombinant human C-terminal GST-tagged BCL6 BTB domain C8Q/C67R/C84N triple mutant expressed in Escherichia coli BL21 (DE3) cells assessed as reduction in SMRT/BTB domain interaction incubated for 1 hr by HTRF assay
[2] = system: SUD4; assay: Antiproliferative activity against human SUDHL4 cells assessed as reduction in cell viability incubated for 72 hrs by CCK8 assay; details: SU-DHL-4, 72 h
[3] = system: Farage; assay: Antiproliferative activity against human Farage cells assessed as reduction in cell viability incubated for 72 hrs by CCK8 assay
[4] = system: DOHH-2; assay: Antiproliferative activity against human DOHH2 cells assessed as reduction in cell viability incubated for 72 hrs by CCK8 assay; details: DOHH-2, 72 h
[5] = system: OCI-Ly7; assay: Antiproliferative activity against human OCI-LY7 cells assessed as reduction in cell viability incubated for 72 hrs by CCK8 assay; details: OCI-Ly7, 72 h
[6] = system: Toledo; assay: Antiproliferative activity against BCL6-negative human Toledo cells assessed as reduction in cell viability incubated for 72 hrs by CCK8 assay
[7] = system: L02; assay: Cytotoxicity against human LO2 cells assessed as reduction in cell viability incubated for 72 hrs by CCK8 assay; details: L02, 72 h
[8] = Cytotoxicity against HAF cells assessed as reduction in cell viability incubated for 72 hrs by CCK8 assay; details: Homo sapiens
[9] = system: NCM460; assay: Cytotoxicity against human NCM460 cells assessed as reduction in cell viability incubated for 72 hrs by CCK8 assay; details: NCM460, 72 h
[10] = system: PNT1A; assay: Cytotoxicity against human PNT1A cells assessed as reduction in cell viability incubated for 72 hrs by CCK8 assay
[11] = system: SUD4; assay: Induction of apoptosis in human SUDHL4 cells assessed as late apoptotic cells at 0.625 uM incubated for 48 hrs by annexin V-FITC and propidium iodide staining based flow cytometry analysis (reference value: 1.39%); assay type: functional
[12] = system: SUD4; assay: Induction of apoptosis in human SUDHL4 cells assessed as late apoptotic cells at 1.25 uM incubated for 48 hrs by annexin V-FITC and propidium iodide staining based flow cytometry analysis (reference value: 1.39%); assay type: functional
[13] = system: SUD4; assay: Induction of apoptosis in human SUDHL4 cells assessed as late apoptotic cells at 2.5 uM incubated for 48 hrs by annexin V-FITC and propidium iodide staining based flow cytometry analysis (reference value: 1.39%); assay type: functional
[14] = system: SUD4; assay: Induction of apoptosis in human SUDHL4 cells assessed as early apoptotic cells at 0.625 uM incubated for 48 hrs by annexin V-FITC and propidium iodide staining based flow cytometry analysis (reference value: 2.62%); assay type: functional
[15] = system: SUD4; assay: Induction of apoptosis in human SUDHL4 cells assessed as early apoptotic cells at 1.25 uM incubated for 48 hrs by annexin V-FITC and propidium iodide staining based flow cytometry analysis (reference value: 2.62%); assay type: functional
[16] = system: SUD4; assay: Induction of apoptosis in human SUDHL4 cells assessed as early apoptotic cells at 2.5 uM incubated for 48 hrs by annexin V-FITC and propidium iodide staining based flow cytometry analysis (reference value: 2.62%); assay type: functional
[17] = system: Farage; assay: Antiproliferative activity against human Farage cells transfected with lentivirus expressing BCL6 shRNA assessed as reduction in cell viability at 10 to 80 uM incubated for 72 hrs by CCK8 assay; assay type: functional, cell-based
[18] = system: Farage; assay: Antiproliferative activity against human Farage cells transfected with empty vector lentivirus assessed as reduction in cell viability at 10 to 80 uM incubated for 72 hrs by CCK8 assay; assay type: functional, cell-based
How it was run: (§1)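 Lentivirus made by transfection; supernatant collected at 48 h and 72 h. DLBCL cells infected with virus plus 8 μg/mL polybrene for 48 h, then selected in RPMI 1640 with 2 μg/mL puromycin. Transduced cells seeded at 2 × 10⁴ cells/well and exposed to compound for 72 h. CCK8 added, 1-2 h at 37 °C, absorbance read at 450 nm. Run in triplicate.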

[19] = system: Toledo; assay: Antiproliferative activity against human Toledo cells transfected with empty vector lentivirus assessed as reduction in cell viability up to 20 uM incubated for 72 hrs by CCK8 assay; assay type: functional, cell-based; how it was run: as §1
[20] = system: Toledo; assay: Antiproliferative activity against human Toledo cells transfected with lentivirus overexpressing BCL6 assessed as reduction in cell viability up to 20 uM incubated for 72 hrs by CCK8 assay; assay type: functional, cell-based; how it was run: as §1
[21] = system: SUD4; assay: Antiproliferative activity against human SUDHL4 cells assessed as living cells and S phase cells at 2.5 uM incubated for 48 hrs by Edu based flow cytometry analysis (reference value: 48.3%)
[22] = system: SUD4; assay: Antiproliferative activity against human SUDHL4 cells assessed as living cells and S phase cells at 1.25 uM incubated for 48 hrs by Edu based flow cytometry analysis (reference value: 48.3%)
[23] = system: SUD4; assay: Antiproliferative activity against human SUDHL4 cells assessed as living cells and S phase cells at 0.625 uM incubated for 48 hrs by Edu based flow cytometry analysis (reference value: 48.3%)
[24] = system: Mus musculus; assay: In vivo inhibition of GC formation in NP-CGG immunized C57BL/6 mouse assessed as splenic GC B cells (GL7+FAS+B220+) at 50 mg/kg/day, ip for 12 days starting from 2 days after NP-CGG addition by flow cytometry (reference value: 1.97%); assay type: functional; set-up: scale not given: the % may be the effect or the level left
[25] = organism: Mus musculus; details: C57BL/6, 50 mg/kg
[26] = biological target: B-cell lymphoma 6 protein (Homo sapiens, UniProt P41182); assay: Binding affinity to lateral groove of BCL6 BTB domain (unknown origin)
How it was run: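 GST-tagged BCL6 protein was expressed in E. coli BL21(DE3), purified on glutathione Sepharose, dialysed into PBS and used for biolayer interferometry. GST biosensors were hydrated 10 min in kinetics buffer (1× PBS, 0.02% Tween 20), given a 60 s baseline, then loaded with BCL6-GST at 50 ng/mL for 300-600 s. After a second 60 s baseline, sensors were dipped into serially diluted compound.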

With `COc1cc(Nc2nc(N3C[C@@H](C)N[C@@H](C)C3)ncc2F)ccc1NC(=O)c1ccc(Br)o1` the IC50 [1] was over 10 µM.

Work on `COc1ccc(Nc2nc(N(CC(C)C)CC(C)C)ncc2F)cc1Cl` yielded an IC50 [1] of over 10 µM.

`COc1ccc(Nc2nc(N3C[C@H](C)C[C@H](C)C3)ncc2F)cc1Cl` showed an IC50 [1] of over 10 µM.

`COc1ccc(Nc2nc(N3C[C@@H](C)N[C@@H](C)C3)ncc2F)cc1NC(=O)c1ccc(Br)o1` showed an IC50 [1] of over 20 µM.

Work on `COc1ccc(Nc2nc(N3C[C@@H](C)N[C@@H](C)C3)ncc2F)cc1NC(=O)c1ccc(Br)s1` yielded an IC50 [1] of over 20 µM.

With `CCCCNc1ncc(F)c(Nc2ccc(OC)c(Cl)c2)n1` the IC50 [1] was over 10 µM.

`O=C1Cc2cc(Nc3nc(NCc4cccnc4)ncc3Cl)ccc2N1` showed an IC50 [2] of 24.3 µM, an IC50 [3] of 33.5 µM and an IC50 [4] of 47.6 µM. The IC50 [5] was 33.9 µM, the IC50 [6] was 39.5 µM and the IC50 [7] was over 100 µM. For the same compound, the IC50 [8] was over 100 µM, the IC50 [9] was over 100 µM and the IC50 [10] was over 100 µM. It also gave an Activity [11] of 1.89%, an Activity [12] of 1.97% and an Activity [13] of 1.74%. The Activity [14] was 3.11%, the Activity [15] was 3.43% and the Activity [16] was 3.15%. For the same compound, the Activity [17] was “Active”, the Activity [18] was “Active” and the Activity [19] was “Active”. The Activity [20] was “Active”, the Activity [21] was 41.2% and the Activity [22] was 41.6%. The Activity [23] was 43.4%.

Work on `O=C(O)CCN1C(=O)/C(=C2/C(=O)Nc3ccc(Cl)cc32)SC1=S` yielded an IC50 [2] of 51.3 µM, an IC50 [3] of 33.9 µM and an IC50 [4] of 35.1 µM. The IC50 [5] was 39 µM, the IC50 [6] was 65.3 µM and the IC50 [7] was over 100 µM. The IC50 [8] was over 100 µM, the IC50 [9] was over 100 µM and the IC50 [10] was over 100 µM. It also gave an Activity [11] of 1.81%, an Activity [12] of 1.73% and an Activity [13] of 1.96%. It also gave an Activity [14] of 2.86%, an Activity [15] of 2.62% and an Activity [16] of 3.19%. For the same compound, the Activity [24] was 0.73%, the Activity [17] was “Active” and the Activity [18] was “Active”. The Activity [20] was “Active”, the inhibition [25] was “Active” and the Activity [21] was 47.4%. It also gave an Activity [22] of 45.1% and an Activity [23] of 48.5%.

`O=C(O)CC(C(=O)O)N1C(=O)/C(=C2/C(=O)Nc3ccc(Br)cc32)SC1=S` (stereo not drawn) gave a Kd [26] of 138 µM.

In the case of `COc1cc(Nc2nc(N3C[C@@H](C)N[C@@H](C)C3)ncc2F)ccc1NC(=O)c1ccc(Br)s1`, the IC50 [1] is reported as over 10 µM.

From ChEMBL document CHEMBL4376875, “Synthesis and Biological Evaluation of B-Cell Lymphoma 6 Inhibitors of N-Phenyl-4-pyrimidinamine Derivatives Bearing Potent Activities against Tumor Growth” (J Med Chem, 2020)
